Measured values of several laboratories.
Protocols differ between the studies behind these lines.
Target: Casein kinase I isoform delta (CSNK1D, Homo sapiens, UniProt P48730)

Compound	assay	setting	remaining binding
N[C@@H]1CCN(c2nccc(-c3cnn4ncccc34)n2)C1	binding	1 µM	14%
CN(C)CC#Cc1ccc(OCCCc2sc(N3CCc4cccc(C(=O)Nc5nc6ccccc6s5)c4C3)nc2C(=O)O)c(F)c1	cell-free assay, competition with immobilised ligand	1 µM	95%
FC(F)(F)Oc1cccc(-c2cnc3ccc(-c4ccncc4)nn23)c1	cell-free assay, competition with immobilised ligand	5 µM	56%
Cc1c(NC(=O)c2cc(C(N)=O)nc3cc(F)ccc23)c(C(F)(F)F)nn1Cc1ccc(C(C)(C)C)cc1	cell-free assay, competition with immobilised ligand	1 µM	81%
O=C(c1ccc(Nc2nccc(-c3cc4ccccc4s3)n2)cc1)N1CCC(N2CCCC2)CC1	binding, competition with immobilised ligand	1 µM	100%
CC(=O)C1=C(C)N(c2cccc(C(F)(F)F)c2)C(=O)N[C@@H]1c1ccc(C#N)nc1	cell-free assay, competition with immobilised ligand	1 µM	100%
C[C@@H]1CCN(c2nccc(-c3cnn4ncccc34)n2)C1	binding	1 µM	64%
O=C(NCC1CCOCC1)c1n[nH]cc1NC(=O)c1c(F)cccc1F	binding, competition with immobilised ligand	1 µM	77%
C=CC(=O)N1CCC(C(=O)NCC(=O)N2CCN(c3nc(-c4cnc(N)nc4C(F)F)nc(N4CCOCC4)n3)CC2)CC1	binding, competition with immobilised ligand	1 µM	100%
N#Cc1ccc(Nc2ccc3[nH]c(=O)[nH]c3c2)c(Cl)c1	cell-free assay, competition with immobilised ligand	1 µM	100%
N#Cc1ccccc1CSc1nnc2c(n1)[nH]c1ccccc12	binding, competition with immobilised ligand	10 µM	86%
CN(C(=O)c1ccccc1)c1cc(N(C)c2ccc3c(c2)CCc2ccc(C(=O)NCCN4CCOCC4)cc2C3=O)ccc1F	cell-free assay, competition with immobilised ligand	1 µM	100%
CN(CCCC(F)(F)F)c1nccc(-c2cnn3ncccc23)n1	binding	1 µM	100%
O=C(c1ccc(Nc2ncc(Cl)c(-c3ccc(Cl)s3)n2)cc1)N1CCC(N2CCCC2)CC1	binding, competition with immobilised ligand	1 µM	100%
O=C(Nc1cccnn1)N1CCC(=Cc2cccc(Oc3ccc(C(F)(F)F)cn3)c2)CC1	cell-free assay, competition with immobilised ligand	1 µM	100%
c1cncc(-c2cccc(Nc3nccc(NC4CCCCC4)n3)c2)c1	binding, competition with immobilised ligand	10 µM	55%
CNC(=O)Nc1ccc2c(c1)[C@@]1(CC2)OC(=O)N(CC(=O)N(Cc2ccc(F)cc2)[C@@H](C)C(F)(F)F)C1=O	cell-free assay, competition with immobilised ligand	1 µM	100%
CN(C)c1ncc(F)c(-c2cnn3ncccc23)n1	binding	1 µM	100%
CNC(=O)[C@@H]1CC[C@@H](n2c(-c3ccc4cnccc4c3)nc3ccc(C(=O)NCc4cccc(C(N)=O)c4)cc32)C1	binding, competition with immobilised ligand	1 µM	100%
c1cnn2ncc(-c3ccnc(N4CCC45COC5)n3)c2c1	binding	1 µM	41%
Cc1cnc(Nc2ccc(C(=O)N3CCC(N4CCCC4)CC3)cc2)nc1-c1cc2ccccc2s1	binding, competition with immobilised ligand	1 µM	100%
CN(C)c1nccc(-c2cnn3ncccc23)n1	binding	1 µM	62%
CCN1CCN(Cc2ccc(C(=O)Nc3ccc(C)c(Oc4ccc5c(c4)CC(=O)N5)c3)cc2C(F)(F)F)CC1	binding, competition with immobilised ligand	1 µM	88%
C[C@@H](c1ccc(-n2cnc3c(N)ncnc32)cc1)N1CCc2nn(C)c(Cc3ccccc3)c2C1=O	binding, competition with immobilised ligand	0.1 µM	76%
